Assay results as given in ChEMBL document CHEMBL2406978, “A novel one-pot synthesis and preliminary biological activity evaluation of cis-restricted polyhydroxy stilbenes incorporating protocatechuic acid and cinnamic acid fragments” (2013).
Calls of active or inactive are those of the source. The rule behind the calls is not given here.

How the values were obtained:
[1] = molecular target: T1, Tyrosinase (Agaricus bisporus) (UniProt O42713); assay: Inhibition of mushroom tyrosinase using L-tyrosine as substrate at 23 uM after 30 mins by spectrophotometric analysis
T1 sequence (whole entry): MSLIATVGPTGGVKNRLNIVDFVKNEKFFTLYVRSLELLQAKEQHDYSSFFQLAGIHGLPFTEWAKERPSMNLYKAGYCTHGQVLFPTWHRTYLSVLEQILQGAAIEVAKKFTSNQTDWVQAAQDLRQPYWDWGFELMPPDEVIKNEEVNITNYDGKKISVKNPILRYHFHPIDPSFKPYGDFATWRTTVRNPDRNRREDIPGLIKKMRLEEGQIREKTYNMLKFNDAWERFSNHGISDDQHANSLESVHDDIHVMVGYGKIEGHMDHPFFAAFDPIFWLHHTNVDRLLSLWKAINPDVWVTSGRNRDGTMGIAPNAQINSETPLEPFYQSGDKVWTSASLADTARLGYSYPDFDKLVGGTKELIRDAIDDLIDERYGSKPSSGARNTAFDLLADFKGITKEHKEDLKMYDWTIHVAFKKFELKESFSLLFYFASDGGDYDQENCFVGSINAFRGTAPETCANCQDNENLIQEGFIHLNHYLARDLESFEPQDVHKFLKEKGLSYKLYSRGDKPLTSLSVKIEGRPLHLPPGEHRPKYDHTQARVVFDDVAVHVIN
In short: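 Modified dopachrome method with L-tyrosine substrate, in 3 mL total: 1.0 mL 0.1 M phosphate buffer pH 6.8, 1.0 mL 1.5 mM tyrosine, 0.35 mL 0.2 mM inhibitor stock in DMSO, 0.35 mL water, and 0.30 mL mushroom tyrosinase at 192 U/mL. Reference used DMSO in place of inhibitor. Incubated 37 °C for 30 min, read at 475 nm; activity % = B/A × 100 (sample/reference absorbance).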

[2] = tested on: Escherichia coli; assay: Antibacterial activity against Escherichia coli ATCC 25922 at 50 ug/ml after 24 hrs by agar well diffusion method; type: functional, organism-based
[3] = tested on: Pseudomonas aeruginosa; assay: Antibacterial activity against Pseudomonas aeruginosa ATCC 10145 at 50 ug/ml after 24 hrs by agar well diffusion method; type: functional, organism-based
[4] = tested on: Aspergillus niger; assay: […] activity against Aspergillus niger A3 at 50 ug/ml after 24 hrs by agar well diffusion method relative to control; type: functional; details: A3, 24 h
[5] = tested on: Bacillus spizizenii; assay: Antibacterial activity against Bacillus subtilis ATCC 6633 at 50 ug/ml after 24 hrs by agar well diffusion method; type: functional
[6] = tested on: Staphylococcus aureus; assay: Antibacterial activity against Staphylococcus aureus ATCC 25923 at 50 ug/ml after 24 hrs by agar well diffusion method; type: functional, organism-based
[7] = tested on: Fusarium graminearum; assay: […] activity against Fusarium graminearum ATCC 24373 at 50 ug/ml after 24 hrs by agar well diffusion method relative to control; type: functional; details: ATCC 24373, 24 h
[8] = tested on: Radical scavenging activity; assay: Antioxidant activity assessed as DPPH free radical scavenging activity at 3.3 uM measured every 10 mins; type: functional
In short: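 Compound in methanol (0.5 mL) was added to 0.5 mL of 100 µM DPPH• stock solution, with a final compound level of 3.3 µM and DPPH•/substrate molar ratio 15 (radical in excess). Absorbance at 518 nm was read every 10 min until equilibrium. Methanol served as blank and caffeic acid as reference.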

[9] = tested on: Candida albicans; assay: […] activity against Candida albicans ATCC 10231 at 50 ug/ml after 24 hrs by agar well diffusion method relative to nystatine; type: functional; details: ATCC 10231, 24 h
[10] = tested on: Aspergillus flavus; assay: […] activity against Aspergillus flavus IMI 052104 at 50 ug/ml after 24 hrs by agar well diffusion method relative to control; type: functional; details: IMI 052104, 24 h
[11] = tested on: Fusarium graminearum; assay: […] activity against Fusarium graminearum ATCC 24373 at 0.17 umol/ml after 24 hrs by agar well diffusion method relative to control; type: functional, organism-based
[12] = tested on: Bacillus spizizenii; assay: Antibacterial activity against Bacillus subtilis ATCC 6633 at 50 ug/ml after 24 hrs by agar well diffusion method relative to amikacin; type: functional; details: ATCC 6633, 24 h
In short: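 Agar well diffusion on dried overlays of each test strain. Wells of 7 mm received 100 µL of sample at 0.5 mg/mL in DMSO, with DMSO wells as negative control. Positive controls were an amikacin 30 µg disc for bacteria and 100 µL nystatin 10000 IU/mL for C. albicans. Plates were held 60 min at 4 °C for diffusion, then incubated 24 h at 30 or 37 °C. Inhibition zones were measured in mm, in triplicate, and growth inhibition was expressed relative to the positive control.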

SMILES	inhibition [1]	inhibition [2]	inhibition [3]	inhibition at 50 µg/mL [4] [%]	inhibition [5]	inhibition [6]	inhibition at 50 µg/mL [7] [%]	Activity [8]	inhibition at 50 µg/mL [9] [%]	inhibition at 50 µg/mL [10] [%]	inhibition [11]	inhibition at 50 µg/mL [12] [%]
Oc1ccc(O)cc1	Active	–	–	–	–	–	–	–	–	–	–	–
CC(C)(C)c1cc(/C=C(/C(=O)O)c2cc(O)c(O)cc2C(=O)O)cc(C(C)(C)C)c1O	Active	inactive	inactive	44	inactive	inactive	76	Active	40	52	–	–
O=C(O)/C(=C/c1ccccc1)c1cc(O)c(O)cc1C(=O)O	Active	inactive	inactive	34	inactive	inactive	89	Active	40	43	Active	–
O=C(O)/C(=C/c1ccc(O)cc1)c1cc(O)c(O)cc1C(=O)O	Active	inactive	inactive	38	inactive	inactive	72	Active	34	42	–	–
COc1cc(C(=O)O)c(/C(=C\c2cc(C(C)(C)C)c(O)c(C(C)(C)C)c2)C(=O)O)cc1OC	Active	–	–	44	–	–	70	18%	48	48	–	44
O=C(O)/C=C/c1ccc(O)c(O)c1 [CAFFEIC ACID]	Active	–	–	35	–	–	63	Active	–	16	–	–
O=C(O)/C(=C/c1ccc(O)c(O)c1)c1cc(O)c(O)cc1C(=O)O	Active	inactive	inactive	37	inactive	inactive	72	Active	45	42	–	–
O=C(O)/C(=C/c1cc(O)c(O)c(O)c1)c1cc(O)c(O)cc1C(=O)O	Active	inactive	inactive	37	inactive	inactive	71	Active	40	42	–	–
O=C(O)c1ccc(O)c(O)c1 [PROTOCATECHUIC ACID]	Active	–	–	40	–	–	76	Active	–	9	–	–
